Results: ChEMBL document CHEMBL1649098 (ACS Med Chem Lett, 2011)
Calls of active or inactive are those of the source.

Legend:
[1] = target: T1, Fatty-acid amide hydrolase 1 (Rattus norvegicus) (UniProt P97612); test: Irreversible inhibition of His-tagged rat FAAH N-terminal transmembrane-deleted truncated form expressed in Escherichia coli assessed as ratio of Kinact to Ki by GDH-coupled FAAH assay
T1 sequence (whole entry): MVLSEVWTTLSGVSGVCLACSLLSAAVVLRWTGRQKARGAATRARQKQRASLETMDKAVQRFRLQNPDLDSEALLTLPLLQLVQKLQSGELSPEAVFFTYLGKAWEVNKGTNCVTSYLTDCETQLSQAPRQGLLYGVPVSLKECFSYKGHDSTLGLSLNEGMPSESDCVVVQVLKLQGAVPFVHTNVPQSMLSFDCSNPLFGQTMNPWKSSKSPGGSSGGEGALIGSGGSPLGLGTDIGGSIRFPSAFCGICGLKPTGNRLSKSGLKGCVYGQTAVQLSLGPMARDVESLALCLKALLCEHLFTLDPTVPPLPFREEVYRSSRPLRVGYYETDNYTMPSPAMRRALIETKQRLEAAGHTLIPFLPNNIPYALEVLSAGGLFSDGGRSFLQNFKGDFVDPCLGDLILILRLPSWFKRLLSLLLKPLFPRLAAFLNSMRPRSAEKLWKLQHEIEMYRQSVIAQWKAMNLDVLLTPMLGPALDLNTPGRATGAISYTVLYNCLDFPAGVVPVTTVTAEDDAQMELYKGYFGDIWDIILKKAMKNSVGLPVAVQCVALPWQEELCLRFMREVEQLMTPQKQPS
Outline: (§1)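 Irreversible potency was measured as the second-order rate constant kinact/Ki in an enzyme-coupled FAAH assay (human or rat enzyme). Values are the average of at least two independent determinations ±SD.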

[2] = target: T2, Fatty-acid amide hydrolase 1 (Homo sapiens) (UniProt O00519); test: Irreversible inhibition of His-tagged human FAAH N-terminal transmembrane-deleted truncated form expressed in Escherichia coli assessed as ratio of Kinact to Ki by GDH-coupled FAAH assay; outline: as §1
T2 sequence (whole entry): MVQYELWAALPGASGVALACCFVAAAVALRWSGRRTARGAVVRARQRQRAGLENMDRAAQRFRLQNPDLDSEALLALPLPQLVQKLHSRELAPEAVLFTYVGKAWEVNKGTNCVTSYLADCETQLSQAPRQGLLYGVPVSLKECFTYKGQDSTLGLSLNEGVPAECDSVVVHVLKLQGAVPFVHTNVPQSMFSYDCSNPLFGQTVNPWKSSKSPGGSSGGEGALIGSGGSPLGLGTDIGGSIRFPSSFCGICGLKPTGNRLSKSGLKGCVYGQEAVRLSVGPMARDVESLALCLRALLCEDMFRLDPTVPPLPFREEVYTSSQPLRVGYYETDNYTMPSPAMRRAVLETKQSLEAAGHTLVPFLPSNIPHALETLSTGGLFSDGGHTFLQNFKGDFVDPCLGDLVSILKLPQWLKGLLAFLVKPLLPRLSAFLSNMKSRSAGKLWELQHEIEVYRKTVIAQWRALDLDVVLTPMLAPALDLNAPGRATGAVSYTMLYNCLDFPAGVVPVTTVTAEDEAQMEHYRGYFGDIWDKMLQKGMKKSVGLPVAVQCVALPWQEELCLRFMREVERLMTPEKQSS

[3] = organism: Rattus norvegicus; details: Sprague-Dawley, 10 mg/kg
[4] = tested on: Rattus norvegicus; test: Antihyperalgesic activity in orally dosed Sprague-Dawley rat model of complete Freund's adjuvant-induced inflammatory pain model assessed as reduction in mechanical allodynia measured 4 hrs post dose; assay type: functional
Outline: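 CFA was injected subcutaneously into the plantar surface of the rat hind paw. Oral dosing at 0.1-10 mg/kg began 5 days post-injection, once mechanical paw withdrawal threshold had fallen. Mechanical allodynia was read as paw withdrawal threshold 4 h after dosing. n=8 rats per group; significance versus vehicle-treated groups at p<0.05.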

[5] = target: Cytochrome P450 2D6 (Homo sapiens, UniProt P10635); test: Inhibition of CYP2D6; assay type: ADME
Cytochrome P450 2D6, sequence (P10635 whole entry): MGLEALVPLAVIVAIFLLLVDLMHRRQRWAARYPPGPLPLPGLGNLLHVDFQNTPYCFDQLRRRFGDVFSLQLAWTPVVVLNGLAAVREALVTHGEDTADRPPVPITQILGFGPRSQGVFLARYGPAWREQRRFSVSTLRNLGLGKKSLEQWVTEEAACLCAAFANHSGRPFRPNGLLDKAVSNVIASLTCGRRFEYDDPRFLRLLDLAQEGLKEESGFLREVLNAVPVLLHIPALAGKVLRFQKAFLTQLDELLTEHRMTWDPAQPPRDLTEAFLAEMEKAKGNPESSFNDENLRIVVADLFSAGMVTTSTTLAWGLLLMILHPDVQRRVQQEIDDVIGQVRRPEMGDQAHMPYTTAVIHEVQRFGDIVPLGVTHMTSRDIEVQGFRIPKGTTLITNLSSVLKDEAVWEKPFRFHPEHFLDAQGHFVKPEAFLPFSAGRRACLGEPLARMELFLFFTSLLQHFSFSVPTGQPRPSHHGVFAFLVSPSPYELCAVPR
Outline: (§2)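 CYP inhibition was tested in human liver microsomes with relevant probe substrates.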

[6] = target: T3, Cytochrome P450 3A4 (Homo sapiens, UniProt P08684); test: Inhibition of CYP3A4 uisng testosterone substrate; assay type: ADME; outline: as §2
T3 sequence (P08684 whole entry): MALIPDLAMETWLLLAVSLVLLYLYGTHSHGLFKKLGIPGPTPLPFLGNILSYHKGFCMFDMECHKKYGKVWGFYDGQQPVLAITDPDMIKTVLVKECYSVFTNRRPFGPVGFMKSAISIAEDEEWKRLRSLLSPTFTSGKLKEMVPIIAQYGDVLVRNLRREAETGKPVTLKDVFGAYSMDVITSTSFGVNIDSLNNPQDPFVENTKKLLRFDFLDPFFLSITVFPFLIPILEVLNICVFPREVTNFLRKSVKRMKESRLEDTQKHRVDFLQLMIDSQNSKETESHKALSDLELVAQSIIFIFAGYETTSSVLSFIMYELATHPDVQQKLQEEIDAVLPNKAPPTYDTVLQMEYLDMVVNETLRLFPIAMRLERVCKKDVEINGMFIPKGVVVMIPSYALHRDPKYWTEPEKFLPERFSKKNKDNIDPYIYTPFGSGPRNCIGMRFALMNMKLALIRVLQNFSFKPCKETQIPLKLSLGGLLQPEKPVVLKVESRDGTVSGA

[7] = target: T3, Cytochrome P450 3A4; test: Inhibition of CYP3A4 uisng midazolam substrate; assay type: ADME; outline: as §2
[8] = target: T2, Fatty-acid amide hydrolase 1 (Homo sapiens); details: 100 uM
[9] = organism: Homo sapiens; test: Inhibition of fluorophosphonate-reactive 55/65 kDa serine proteases in human liver soluble proteomes at 100 uM by competitive activity based protein profiling
Outline: (§3)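 Competitive activity-based protein profiling of human or mouse liver soluble proteome. Proteome was treated with inhibitor at 10 or 100 μM, or DMSO, then labelled with FP-rhodamine. Serine hydrolases were resolved on gel and read by fluorescent gel imaging. Bands with reduced labelling intensity in the presence of inhibitor were scored as targets.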

[10] = target: T4, Fatty-acid amide hydrolase 1 (Mus musculus) (UniProt O08914); test: Inhibition of FAAH in mouse brain membrane proteomes at 10 uM by competitive activity based protein profiling; assay type: cell membranes
T4 sequence (whole entry): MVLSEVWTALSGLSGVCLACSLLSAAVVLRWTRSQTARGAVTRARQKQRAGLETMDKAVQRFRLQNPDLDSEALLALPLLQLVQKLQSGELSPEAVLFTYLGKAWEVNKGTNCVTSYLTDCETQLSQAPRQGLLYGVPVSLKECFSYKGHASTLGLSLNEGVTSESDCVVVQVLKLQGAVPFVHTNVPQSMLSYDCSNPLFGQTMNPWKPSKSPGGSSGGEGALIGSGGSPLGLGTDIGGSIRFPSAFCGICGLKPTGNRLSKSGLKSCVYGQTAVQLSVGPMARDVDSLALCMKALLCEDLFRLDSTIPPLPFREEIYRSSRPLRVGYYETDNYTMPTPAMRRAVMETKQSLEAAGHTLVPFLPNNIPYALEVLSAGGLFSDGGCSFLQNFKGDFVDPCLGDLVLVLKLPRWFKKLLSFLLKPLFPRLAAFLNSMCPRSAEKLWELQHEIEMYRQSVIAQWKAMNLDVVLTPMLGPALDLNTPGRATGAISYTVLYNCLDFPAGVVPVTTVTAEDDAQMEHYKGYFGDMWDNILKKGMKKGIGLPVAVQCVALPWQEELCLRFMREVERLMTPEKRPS
Outline: (§4)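 Competitive activity-based protein profiling used human and mouse brain membrane and soluble liver proteomes. Each was treated with compound at 10 or 100 μM or with DMSO, then labelled with FP-rhodamine. Serine hydrolases were resolved on fluorescent gels. Enzymes with reduced labelling intensity in the presence of inhibitor were scored as targets.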

[11] = target: T2, Fatty-acid amide hydrolase 1 (Homo sapiens); details: 10 uM
[12] = target: T4, Fatty-acid amide hydrolase 1 (Mus musculus); test: Inhibition of FAAH in mouse brain membrane proteomes at 100 uM by competitive activity based protein profiling; assay type: cell membranes; outline: as §4
[13] = organism: Mus musculus; test: Inhibition of fluorophosphonate-reactive 55/65 kDa serine proteases in mouse liver soluble proteomes at 100 uM by competitive activity based protein profiling; outline: as §3

Structure (SMILES)	Ratio [1] [M⁻¹ s⁻¹]	Ratio [2] [M⁻¹ s⁻¹]	further results
O=C(Nc1noc2ccccc12)N1CCC(=Cc2cccc(Oc3ccc(C(F)(F)F)cn3)c2)CC1	30200	3930	
O=C(Nc1cccnn1)N1CCC(=Cc2cccc(Oc3ccc(C(F)(F)F)nc3)c2)CC1	2020	26600	
COc1ccc2cc([C@H](C)C(=O)O)ccc2c1			inhibition [3]: Active
Cc1noc(NC(=O)N2CCC(=Cc3cccc(Oc4ccc(C(F)(F)F)cn4)c3)CC2)c1C	54400	7990	
O=C(Nc1cccnc1)N1CCC(Cc2cccc(Oc3ccc(C(F)(F)F)cn3)c2)CC1			MED [4]: 3 mg/kg
O=C(Nc1cccnn1)N1CCC(=Cc2cccc(Oc3ccccc3)c2)CC1	1900	1530	
Cc1ccc(NC(=O)N2CCC(=Cc3cccc(Oc4ccc(C(F)(F)F)cn4)c3)CC2)cn1	5210	13100	IC50 [5]: 1.6 µM; IC50 [6]: 3 µM; IC50 [7]: 11.8 µM
Cc1cccnc1Oc1cccc(C=C2CCN(C(=O)Nc3cccnn3)CC2)c1	256	2200	
O=C(Nc1ccccc1)N1CCC(=Cc2cccc(Oc3ccc(C(F)(F)F)cn3)c2)CC1	584	4800	
Cc1cccc(Oc2cccc(C=C3CCN(C(=O)Nc4cccnn4)CC3)c2)n1	586	1090	
O=C(Nc1cccnc1)N1CC/C(=C/c2cccc(Oc3ccc(C(F)(F)F)cn3)c2)C1		< 16	
O=C(Nc1cccnn1)N1CCC(=Cc2cccc(Oc3ccc(C4CC4)cn3)c2)CC1	46300	28800	
O=C(Nc1cccnc1)N1CCC/C(=C\c2cccc(Oc3ccc(C(F)(F)F)cn3)c2)C1	233	1150	
O=C(Nc1cccnc1)N1CCC/C(=C/c2cccc(Oc3ccc(C(F)(F)F)cn3)c2)C1	22	35	
NC(=O)c1cccc(-c2cccc(OC(=O)NC3CCCCC3)c2)c1			inhibition [8]: Active; inhibition [9]: Active; inhibition [10]: Active; inhibition [11]: Active; inhibition [12]: Active; inhibition [13]: Active
Cc1ccnc(Oc2cccc(C=C3CCN(C(=O)Nc4cccnn4)CC3)c2)c1		1580	
O=C(Nc1cccnc1)N1CC(=Cc2cccc(Oc3ccc(C(F)(F)F)cn3)c2)C1	173	298	
O=C(Nc1cccnn1)N1CCC(=Cc2cccc(Oc3ccc(C(F)(F)F)cc3)c2)CC1	22900	18900	
O=C(Nc1cnccn1)N1CCC(=Cc2cccc(Oc3ccc(C(F)(F)F)cn3)c2)CC1	23700	42600	IC50 [5]: 25.1 µM; IC50 [6]: 23.5 µM; IC50 [7]: 30 µM
O=C(Nc1cccnc1)N1CCC(Cc2cccc(Oc3ccc(C(F)(F)F)cn3)c2)C1 (centres undefined)		88	
CCOc1ccc(Oc2cccc(C=C3CCN(C(=O)Nc4cccnn4)CC3)c2)nc1	11700	9230	
O=C(Nc1ccccn1)N1CCC(=Cc2cccc(Oc3ccc(C(F)(F)F)cn3)c2)CC1	563	6090	
Cc1ccc(Oc2cccc(C=C3CCN(C(=O)Nc4cccnn4)CC3)c2)nc1	5530	21500	
O=C(Nc1cccnc1)N1CCC(=Cc2cccc(Oc3ccc(C(F)(F)F)cn3)c2)CC1	15100	21600	IC50 [5]: 1.4 µM; IC50 [6]: 0.8 µM; IC50 [7]: 4.3 µM
O=C(Nc1cccnc1)N1CC/C(=C\c2cccc(Oc3ccc(C(F)(F)F)cn3)c2)C1		144	
COc1ccc(NC(=O)N2CCC(=Cc3cccc(Oc4ccc(C(F)(F)F)cn4)c3)CC2)cn1	11400	16000	
